In ChEMBL document CHEMBL1145269, “Synthesis and evaluation of urea-based indazoles as melanin-concentrating hormone receptor 1 antagonists for the treatment of obesity” (Bioorg Med Chem Lett, 2005):

Tests used:
[1] = target: Melanin-concentrating hormone receptor (Homo sapiens, UniProt Q969V1+Q99705); experiment: Inhibition of Melanin-concentrating hormone (MCH) mediated [Ca2+] release in IMR-32 cells; assay type: functional, cell-based
[2] = Area under curve in diet-induced obese mice brain at 10 mg/kg (p.o.) concentration; assay type: ADME, organism-based; design: dose 10 mg/kg, route oral; details: mouse, in vivo, po
[3] = Area under curve in diet-induced obese mice plasma at 10 mg/kg (p.o.) concentration; assay type: ADME, organism-based; design: dose 10 mg/kg, route oral; details: mouse, in vivo, po
[4] = target: Melanin-concentrating hormone receptor 1 (Homo sapiens) (UniProt Q99705); experiment: Inhibitory concentration against Melanin-concentrating hormone receptor 1 in human IMR-32 cells
[5] = target: Melanin-concentrating hormone receptor 1 (Homo sapiens) (UniProt Q99705); experiment: Inhibitory concentration against human Melanin-concentrating hormone receptor 1 expressed in IMR-32 cells using [125I]MCH
Mus musculus [6] = experiment: Body weight of the mice after treatment with the compound (30 mg/kg, p.o.) on day 0 (Vehicle=45.0 1 0.7); assay type: functional
Mus musculus [7] = experiment: Body weight of the mice after treatment with the compound (100 mg/kg, p.o.) on day 0 (Vehicle=45.0 1 0.7); assay type: functional
Mus musculus [8] = experiment: Body weight of the mice after treatment with the compound (30 mg/kg, p.o.) on day 14 (Vehicle=46.9 1 0.8); assay type: functional
Mus musculus [9] = experiment: Body weight of the mice after treatment with the compound (100 mg/kg, p.o.) on day 14 (Vehicle=46.9 1 0.8); assay type: functional
Mus musculus [10] = experiment: Percent change of mice body weight after treatment with the compound (30 mg/kg, p.o.) to that of vehicle; assay type: functional
Mus musculus [11] = experiment: Percent change of mice body weight after treatment with the compound (100 mg/kg, p.o.) to that of vehicle; assay type: functional
Mus musculus [12] = experiment: Compound (100 mg/kg, bid) tested for reduction of fat mass in mice (vehicle=22.1); assay type: functional
Mus musculus [13] = experiment: Mean cumulative food intake of mice on day 1 after treatment with compound at 30 mg/kg; n=12; assay type: functional
Procedure, shortened: (§1)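 Chronic study in DIO mice fed a 60 kcal % fat diet ad libitum, dosed by oral gavage bid for 14 days at 30 or 100 mg/kg in 1% Tween 80/water (4 mL/kg). Food weighed on the first day and periodically thereafter. Cumulative intake reported on days 1, 5, 7, 11 and 14; mean ± SEM, n = 12.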

Mus musculus [14] = experiment: Mean cumulative food intake of mice on day 5 after treatment with compound at 30 mg/kg; n=12; assay type: functional; procedure, shortened: as §1
Mus musculus [15] = experiment: Mean cumulative food intake of mice on day 7 after treatment with compound at 30 mg/kg; n=12; assay type: functional; procedure, shortened: as §1
Mus musculus [16] = experiment: Mean cumulative food intake of mice on day 1 after treatment with compound at 100 mg/kg; n=12; assay type: functional; procedure, shortened: as §1
Mus musculus [17] = experiment: Mean cumulative food intake of mice on day 11 after treatment with compound at 30 mg/kg; n=12; assay type: functional; procedure, shortened: as §1
Mus musculus [18] = experiment: Mean cumulative food intake of mice on day 14 after treatment with compound at 30 mg/kg; n=12; assay type: functional; procedure, shortened: as §1
Mus musculus [19] = experiment: Mean cumulative food intake of mice on day 5 after treatment with compound at 100 mg/kg; n=12; assay type: functional; procedure, shortened: as §1
Mus musculus [20] = experiment: Mean cumulative food intake of mice on day 7 after treatment with compound at 100 mg/kg; n=12; assay type: functional; procedure, shortened: as §1
Mus musculus [21] = experiment: Mean cumulative food intake of mice on day 11 after treatment with compound at 100 mg/kg; n=12; assay type: functional; procedure, shortened: as §1
Mus musculus [22] = experiment: Mean cumulative food intake of mice on day 14 after treatment with compound at 100 mg/kg; n=12; assay type: functional; procedure, shortened: as §1
[23] = Maximum brain compound (10mg/kg, p.o.) concentration in diet-induced obese mice; assay type: ADME, organism-based; design: dose 10 mg/kg, route oral; details: mouse, po
[24] = Maximum plasma compound (10 mg/kg, p.o.) concentration in diet-induced obese mice; assay type: ADME, organism-based; design: dose 10 mg/kg, route oral; details: mouse, po
[25] = Area under curve in diet-induced obese mice brain at 10 mg/kg (p.o.) concentration; n=3; assay type: ADME, organism-based; design: dose 10 mg/kg, route oral; details: mouse, in vivo, po
[26] = Area under curve in diet-induced obese mice plasma at 10 mg/kg (p.o.) concentration; n=3; assay type: ADME, organism-based; design: dose 10 mg/kg, route oral; details: mouse, in vivo, po
Mus musculus [27] = experiment: Body weight of the mice after treatment with the compound (10 mg/kg, p.o.) on day 0 (Vehicle=45.0 1 0.7); n=12; assay type: functional
Mus musculus [28] = experiment: Body weight of the mice after treatment with the compound (10 mg/kg, p.o.) on day 14 (Vehicle=46.9 1 0.8); n=12; assay type: functional
Mus musculus [29] = experiment: Percent change of mice body weight after treatment with the compound (10 mg/kg, p.o.) to that of vehicle; n=12; assay type: functional
Mus musculus [30] = experiment: Mean cumulative food intake of mice on day 1 after treatment with compound at 10 mg/kg; n=12; assay type: functional
Procedure, shortened: (§2)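 DIO mice, kept on a high-fat diet (60 kcal % fat, 5.2 kcal/g) for about 16 weeks with ad libitum feeding. Given 10 mg/kg po by gavage qd for 14 days in 1% Tween 80/water at 4 mL/kg, alongside vehicle. Food weighed on the first day and periodically thereafter; cumulative intake reported at days 1, 5, 7, 11 and 14. Mean ± SEM, n = 12.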

Mus musculus [31] = experiment: Mean cumulative food intake of mice on day 5 after treatment with compound at 10 mg/kg; n=12; assay type: functional; procedure, shortened: as §2
Mus musculus [32] = experiment: Mean cumulative food intake of mice on day 7 after treatment with compound at 10 mg/kg; n=12; assay type: functional; procedure, shortened: as §2
Mus musculus [33] = experiment: Mean cumulative food intake of mice on day 11 after treatment with compound at 10 mg/kg; n=12; assay type: functional; procedure, shortened: as §2
Mus musculus [34] = experiment: Mean cumulative food intake of mice on day 14 after treatment with compound at 10 mg/kg; n=12; assay type: functional; procedure, shortened: as §2

O=C(CNCc1ccc(Oc2ccccc2)cc1)Nc1ccc2ccn(CCN3CCCC3)c2c1
IC50 [1]: 1810 nM | AUC [2]: 0.674 µg·h/g | AUC [3]: 1.16 µg/h/mL | IC50 [4]: 299 nM

O=C(Nc1ccc(Oc2ccccc2)cc1)Nc1ccc2c(cnn2CCN2CCC(O)CC2)c1
IC50 [1]: > 10000 nM | IC50 [5]: 6130 nM

O=C(NCCc1ccc(Oc2ccccc2)cc1)Nc1ccc2c(cnn2CCN2CCCC2)c1
IC50 [1]: > 10000 nM | IC50 [5]: 545 nM

O=C(Nc1ccc(Oc2ccccc2)cc1)Nc1cccc2c1cnn2CCN1CCCC1
IC50 [1]: > 10000 nM | IC50 [5]: 1850 nM

O=C(Nc1ccc2cnn(CCN3CCCC3)c2c1)NC1CCN(Cc2ccccc2)CC1
IC50 [1]: > 10000 nM | IC50 [5]: 4510 nM

O=C(Nc1ccc(Oc2ccccc2)cc1)Nc1ccc2c(cnn2CCN2CCCC2)c1
Body weight (Mus musculus [6]): 42.3 g | Body weight (Mus musculus [7]): 42.5 g | Body weight (Mus musculus [8]): 42.3 g | Body weight (Mus musculus [9]): 36.3 g | Change in body weight (Mus musculus [10]): -3.41% | Change in body weight (Mus musculus [11]): -17.1% | Activity (Mus musculus [12]): 16.6 g | Activity (Mus musculus [13]): 3 | Activity (Mus musculus [14]): 11.2 | Activity (Mus musculus [15]): 20.1 | Activity (Mus musculus [16]): 2.17 | Activity (Mus musculus [17]): 32.4 | Activity (Mus musculus [18]): 39.8 | Activity (Mus musculus [19]): 7.86 | Activity (Mus musculus [20]): 13.6 | Activity (Mus musculus [21]): 23.6 | Activity (Mus musculus [22]): 29.4 | Cmax [23]: 260 ng/g | Cmax [24]: 246 ng/mL | AUC [25]: 1.43 µg/h/g | AUC [26]: 5.35 µg/h/g

O=C(Nc1ccc(Oc2ccccc2)cc1)Nc1ccc2c(cnn2CCNC2CCCC2)c1
IC50 [1]: 147 nM | IC50 [5]: 2.4 nM

O=C(Nc1ccc(Oc2ccccc2)cc1)Nc1ccc2c(cnn2CCCN2CCC(O)CC2)c1
IC50 [1]: 894 nM | IC50 [5]: 91.5 nM

O=C(Nc1ccc(Oc2ccccc2)cc1)Nc1ccc2cnn(CCN3CCCC3)c2c1
IC50 [1]: > 10000 nM | IC50 [5]: 581 nM

O=c1n(-c2ccc(Oc3ccccc3)cc2)ccn1-c1ccc2c(cnn2CCN2CCCC2)c1
IC50 [1]: 654 nM | Cmax [23]: 183 ng/g | Cmax [24]: 543 ng/mL | AUC [25]: 1.71 µg/h/g | AUC [26]: 1.35 µg/h/mL | IC50 [5]: 5.9 nM

NC(=O)C1CCN(CCn2ncc3cc(NC(=O)Nc4ccc(Oc5ccccc5)cc4)ccc32)CC1
IC50 [1]: 171 nM | IC50 [5]: 134 nM

O=C(NCCc1ccc(Oc2ccccc2)cc1)Nc1ccc2cnn(CCN3CCCC3)c2c1
IC50 [1]: 178 nM | Cmax [24]: 86 ng/mL | AUC [25]: 0 µg/h/g | AUC [26]: 0.335 µg/h/g | IC50 [5]: 34.3 nM

O=C(Nc1ccc(OCc2ccccc2)cc1)Nc1cccc2c1cnn2CCN1CCCC1
IC50 [1]: > 10000 nM | IC50 [5]: 1050 nM

COC[C@@H]1CCCN1CCn1ncc2cc(NC(=O)Nc3ccc(Oc4ccccc4)cc3)ccc21
IC50 [1]: 516 nM | IC50 [5]: 38.7 nM

CC(C)CNCCn1ncc2cc(NC(=O)Nc3ccc(Oc4ccccc4)cc3)ccc21
IC50 [1]: 751 nM | IC50 [5]: 1.8 nM

CCN[C@@H](C)Cc1cccc(C(F)(F)F)c1 [DEXFENFLURAMINE]
Body weight (Mus musculus [27]): 42.7 g | Body weight (Mus musculus [28]): 39.8 g | Change in body weight (Mus musculus [29]): 9.12% | Activity (Mus musculus [30]): 0.89 | Activity (Mus musculus [31]): 8.44 | Activity (Mus musculus [32]): 17.8 | Activity (Mus musculus [33]): 31.1 | Activity (Mus musculus [34]): 39.9

COC[C@@H]1CCCN1CCCn1ncc2cc(NC(=O)Nc3ccc(Oc4ccccc4)cc3)ccc21
IC50 [1]: 1177 nM | IC50 [5]: 82.9 nM

O=C(Nc1ccc(OCc2ccccc2)cc1)Nc1ccc2cnn(CCN3CCCC3)c2c1
IC50 [1]: 7140 nM | IC50 [5]: 113 nM

O=C(NCc1ccc(Oc2ccccc2)cc1)Nc1ccc2cnn(CCN3CCCC3)c2c1
IC50 [1]: 626 nM | IC50 [5]: 78.5 nM

O=C(Cc1ccc(OCc2ccccc2)cc1)Nc1ccc2cnn(CCN3CCCC3)c2c1
IC50 [1]: 11 nM | Cmax [24]: 596 ng/mL | AUC [2]: 1.33 µg·h/g | AUC [3]: 2.12 µg/h/mL | IC50 [4]: 1.4 nM

O=C(Nc1ccc(OCc2ccccc2)cc1)Nc1ccc2c(cnn2CCN2CCCC2)c1
IC50 [1]: > 10000 nM | IC50 [5]: 41.3 nM

O=C(Nc1ccc(Oc2ccccc2)cc1)Nc1ccc2c(cnn2CCN2CCC(F)(F)C2)c1
IC50 [1]: > 10000 nM | IC50 [5]: 305 nM

NC(=O)C1CCN(CCCn2ncc3cc(NC(=O)Nc4ccc(Oc5ccccc5)cc4)ccc32)CC1
IC50 [1]: 2880 nM | IC50 [5]: 40.6 nM

O=C(NCc1ccc(Oc2ccccc2)cc1)Nc1ccc2c(cnn2CCN2CCCC2)c1
IC50 [1]: > 10000 nM | IC50 [5]: 508 nM

O=C1N(c2ccc(Oc3ccccc3)cc2)CCN1c1ccc2c(cnn2CCN2CCCC2)c1
IC50 [1]: 1120 nM | IC50 [5]: 19.8 nM
